# Measurements: ChEMBL document CHEMBL4414568, “Development of Novel Irreversible Pyruvate Kinase M2 Inhibitors” (J Med Chem, 2019)
# The source made the active and inactive calls. No cut-off for these calls is given here.
# Experiments:
# PC-9 [1] = experiment: Antiproliferative activity against human PC9 cells harboring EGFR mutant assessed as reduction in cell viability incubated for 24 hrs by MTT assay; type: functional, cell-based; conditions: PC-9, 24 h
# How it was run: (§1)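 Cells seeded at 3,500 per well in 10% FBS and left overnight, then exposed to test agent or vehicle in 5% FBS for 24 h. MTT added for 1 h, then medium swapped for DMSO and absorbance read at 560 nm. Viability given as percent of vehicle-treated control. Run in triplicate.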
# NCI-H460 = experiment: Antiproliferative activity against human H460 cells expressing wild type EGFR assessed as reduction in cell viability incubated for 24 hrs by MTT assay; type: functional, cell-based; conditions: NCI-H460, 24 h; how it was run: as §1
# [2] = target: T1, Phosphoenolpyruvate carboxykinase [GTP], mitochondrial (Homo sapiens) (UniProt Q16822); experiment: Binding affinity to PCKGM in human PC9 cells incubated for 1 hr by ABPP-SILAC assay; type: cell-based
# T1 sequence (whole entry): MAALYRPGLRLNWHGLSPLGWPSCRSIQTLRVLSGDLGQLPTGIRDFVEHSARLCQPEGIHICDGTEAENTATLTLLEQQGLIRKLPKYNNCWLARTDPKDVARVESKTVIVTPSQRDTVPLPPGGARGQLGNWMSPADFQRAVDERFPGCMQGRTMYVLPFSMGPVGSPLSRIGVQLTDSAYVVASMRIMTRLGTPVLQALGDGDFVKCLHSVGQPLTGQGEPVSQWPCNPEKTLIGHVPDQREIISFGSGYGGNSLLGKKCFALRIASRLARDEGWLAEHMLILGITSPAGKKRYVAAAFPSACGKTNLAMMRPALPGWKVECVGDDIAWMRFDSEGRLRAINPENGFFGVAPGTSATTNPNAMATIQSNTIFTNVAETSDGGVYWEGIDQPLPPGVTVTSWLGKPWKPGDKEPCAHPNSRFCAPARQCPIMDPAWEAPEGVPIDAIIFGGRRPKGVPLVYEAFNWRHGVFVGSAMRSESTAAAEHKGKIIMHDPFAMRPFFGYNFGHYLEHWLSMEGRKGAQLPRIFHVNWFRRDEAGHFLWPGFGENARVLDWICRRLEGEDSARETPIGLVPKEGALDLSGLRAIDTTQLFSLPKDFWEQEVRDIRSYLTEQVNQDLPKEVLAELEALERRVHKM
# How it was run: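 PC-9 cells passaged at least six times in SILAC DMEM with 10% dialyzed FBS plus 100 µg/mL light or 13C/15N-labeled Arg/Lys. Heavy cells got ABPP probe (1 µM) and light cells DMSO, 1 h at 37 °C. Cells mixed 1:1, sonicated, spun at 100,000g, protein normalized to 1 mg/mL. Click biotin-azide, streptavidin bead pulldown 16 h at 4 °C, SDS-PAGE, on-bead trypsin digestion, LC-MS/MS.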
# Pyruvate kinase PKM [3] = target: T2, Pyruvate kinase PKM (Homo sapiens, UniProt P14618); experiment: Inhibition of PKM2 in human PC9 cells assessed as decrease in extracellular acidification rate preincubated for 4 hrs followed by glucose/oligomycin/2-DG addition and measured after 1 hr by seahorse XFe96 analyser based assay; type: cell-based
# How it was run: (§2)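 PC-9 cells, 5 × 10^4 per well, seeded 24 h ahead, then treated with DMSO or compound at 0.25, 0.5 or 1 µM for 4 h at 37 °C. Cells held 1 h without CO2 in glycolysis medium. Seahorse glycolysis stress test with serial injections of 10 mM glucose, oligomycin and 50 mM 2-DG; ECAR and OCR recorded together. Six wells per point.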
# PC-9 [4] = experiment: Down regulation of PKM2 expression in human PC9 cells incubated for 24 hrs by Western blot analysis; type: functional, cell-based
# How it was run: (§3)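 PC-9 cells seeded at 5 × 10^5 cells/mL; after 24 h given 0–1 µM compound or DMSO for 24 h. Lysates run on 10% SDS-PAGE, transferred to nitrocellulose, probed for PKM2, EGFR, p-STAT3, STAT3, p-β-catenin, β-catenin and β-actin with HRP secondaries, ECL detection.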
# Pyruvate kinase PKM [5] = target: T2, Pyruvate kinase PKM; experiment: Inhibition of PKM2 in human PC9 cells assessed as reduction in beta-catenin phosphorylation incubated for 24 hrs by Western blot analysis; type: cell-based; how it was run: as §3
# Pyruvate kinase PKM [6] = target: T2, Pyruvate kinase PKM; experiment: Inhibition of PKM2 in human PC9 cells assessed as reduction in STAT3 phosphorylation at 0.5 uM incubated for 24 hrs by Western blot analysis; type: cell-based; how it was run: as §3
# PC-9 [7] = experiment: Antitumor activity against human PC9 cells xenografted in athymic nude mouse assessed as reduction in tumor volume at 10 mg/kg, ip administered once daily for 25 days measured post-last dose; type: functional, organism-based
# How it was run: (§4)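 Female nude mice, 6 weeks old, given s.c. 1 × 10^6 PC-9 cells in Matrigel (1:1). From day 7, once-daily i.p. vehicle or 10 mg/kg compound in sterile water with 0.5% methylcellulose and 0.1% Tween-80, n = 8 per group, for 25 days. Tumor volume and body weight followed, tumors weighed at end.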
# PC-9 [8] = experiment: Antitumor activity against human PC9 cells xenografted in athymic nude mouse assessed as reduction in tumor weight at 10 mg/kg, ip administered once daily for 25 days measured post-last dose; type: functional, organism-based; how it was run: as §4
# Mus musculus [9] = experiment: In vivo inhibition of PKM2 in human PC9 cells xenografted in athymic nude mouse assessed as reduction in beta-catenin expression at 10 mg/kg, ip administered once daily for 25 days measured post-last dose by Western blot analysis; type: functional, organism-based
# How it was run: (§5)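 Tumors from PC-9 xenograft nude mice given 10 mg/kg i.p. daily or vehicle for 25 days (n = 8 per group) were lysed for Western blots of PKM2, EGFR, Stat3 and β-catenin. Bands quantified by ImageJ and normalized to GAPDH.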
# Mus musculus [10] = experiment: In vivo inhibition of PKM2 in human PC9 cells xenografted in athymic nude mouse assessed as reduction in STAT3 expression at 10 mg/kg, ip administered once daily for 25 days measured post-last dose by Western blot analysis; type: functional, organism-based; how it was run: as §5
# PC-9 [11] = experiment: Effect on basal extracellular acidification rate in human PC9 cells at 0.25 to 1 uM measured after 4 hrs in absence of glucose by seahorse XF96 flux analyser based assay; type: cell-based; conditions: pc-9, 4 h; how it was run: as §2
# PC-9 [12] = experiment: Induction of basal oxygen consumption rate in human PC9 cells at 0.25 to 1 uM measured after 4 hrs in absence of glucose by seahorse XF96 flux analyser based assay; type: functional, cell-based; how it was run: as §2
# T2 sequence (P14618 2-531 limits assumed): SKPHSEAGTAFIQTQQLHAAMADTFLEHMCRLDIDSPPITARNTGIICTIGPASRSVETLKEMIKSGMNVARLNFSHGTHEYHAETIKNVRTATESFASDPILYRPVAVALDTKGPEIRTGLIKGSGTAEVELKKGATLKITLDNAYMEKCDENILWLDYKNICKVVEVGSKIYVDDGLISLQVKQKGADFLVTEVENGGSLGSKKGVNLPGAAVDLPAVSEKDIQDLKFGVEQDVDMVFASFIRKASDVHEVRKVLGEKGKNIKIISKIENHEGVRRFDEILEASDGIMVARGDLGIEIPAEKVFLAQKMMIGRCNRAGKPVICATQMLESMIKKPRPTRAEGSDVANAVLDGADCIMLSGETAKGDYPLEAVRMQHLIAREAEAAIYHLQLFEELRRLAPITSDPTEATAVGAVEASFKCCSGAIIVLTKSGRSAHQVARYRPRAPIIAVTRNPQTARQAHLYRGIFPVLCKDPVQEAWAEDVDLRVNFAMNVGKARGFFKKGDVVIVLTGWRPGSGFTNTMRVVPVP
smiles,measurement,setting,value
C#CC(=O)Nc1ccc(-n2nc(CCC(=O)NC)cc2-c2ccc(-c3ccc(C(F)(F)F)cc3)cc2)cc1,IC50,PC-9 [1],500 nM
same,IC50,NCI-H460,1500 nM
same,Activity,[2],Active
same,inhibition,Pyruvate kinase PKM [3],Dose-dependent effect
same,Activity,PC-9 [4],Dose-dependent effect
same,inhibition,Pyruvate kinase PKM [5],Dose-dependent effect
same,inhibition,Pyruvate kinase PKM [6],inactive
same,Activity,PC-9 [7],Active
same,Activity,PC-9 [8],Active
same,inhibition,Mus musculus [9],Active
same,inhibition,Mus musculus [10],Active
same,Activity,PC-9 [11],Non-Toxic
same,Activity,PC-9 [12],Active
